Assays:
CYP1A2 = target: T1, CYP1A2 (Homo sapiens, UniProt P05177); assay: Inhibition of CYP1A2 at 3 uM; assay type: ADME
T1 sequence (P05177 whole entry): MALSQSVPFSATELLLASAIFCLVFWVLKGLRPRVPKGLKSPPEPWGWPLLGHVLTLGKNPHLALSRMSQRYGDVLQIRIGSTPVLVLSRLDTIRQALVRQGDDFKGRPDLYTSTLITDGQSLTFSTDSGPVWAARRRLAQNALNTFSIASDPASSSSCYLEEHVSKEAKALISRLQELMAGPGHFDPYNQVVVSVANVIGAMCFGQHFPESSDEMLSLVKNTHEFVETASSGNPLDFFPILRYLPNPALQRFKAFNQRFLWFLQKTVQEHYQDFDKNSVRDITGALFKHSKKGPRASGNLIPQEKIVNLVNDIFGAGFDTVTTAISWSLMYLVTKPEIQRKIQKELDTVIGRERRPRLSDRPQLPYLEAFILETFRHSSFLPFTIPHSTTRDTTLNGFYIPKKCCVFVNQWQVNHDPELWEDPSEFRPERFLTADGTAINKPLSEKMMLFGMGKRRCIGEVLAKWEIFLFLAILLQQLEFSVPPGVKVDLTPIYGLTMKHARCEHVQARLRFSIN

[1] = target: T2, Soluble guanylate cyclase (Homo sapiens) (UniProt Q02153+O75343+P33402+Q02108); assay: Activation of human soluble guanylate cyclase assessed as production of cGMP in presence of nitric oxide donor, SIN-1 by LC-MS enzyme assay; assay type: protein-complex assay
[2] = target: T2, Soluble guanylate cyclase (Homo sapiens); assay: Activation of human soluble guanylate cyclase assessed as production of cGMP in presence of nitric oxide donor, SIN-1 by FP assay; assay type: protein-complex assay
How it was run: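 Purified human sGC with the NO donor SIN-1 present. Enzyme converts GTP to cGMP, and the cGMP binds a cGMP-specific antibody included in the reactions. Read-out is fluorescence polarization.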

[3] = Octanol-buffer partition coefficient, log D of the compound at pH 7.4; assay type: physicochemical
How it was run: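 LogD measured by partition between octanol and pH 7.4 buffer.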

[4] = Intrinsic clearance in human liver microsomes assessed per mg of protein; assay type: ADME, Microsome
How it was run: (§1)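 Intrinsic metabolic clearance in liver microsomes, expressed as µL/min/mg protein.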

[5] = Apparent permeability from apical to basolateral side in dog RRCK cells; assay type: ADME, cell-based, Canis lupus familiaris, MDCKII-LE; details: MDCK
How it was run: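 Passive permeability measured in RRCK cells as Papp A→B, in units of 10^-6 cm/s.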

[6] = Activation of soluble guanylate cyclase in Sprague-Dawley rat thoracic aorta rings assessed as inhibition of noradrenaline-evoked vasoconstriction in presence of nitric oxide donor, DETA-NO
[7] = Apparent permeability of the compound by PAMPA assay; assay type: ADME
How it was run: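 Passive permeability from a PAMPA screen, as Papp in units of 10^-6 cm/s.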

[8] = Half life in rat at 2 mg/kg, iv; assay type: ADME, organism-based; set-up: dose 2 mg/kg, route intravenous; details: in vivo
How it was run: (§2)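 Rats dosed iv at 2 mg/kg. Clearance, volume of distribution at steady state and half-life derived after iv dosing.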

[9] = Clearance in rat at 2 mg/kg, iv; assay type: ADME, organism-based; set-up: dose 2 mg/kg, route intravenous; details: in vivo; how it was run: as §2
[10] = Volume of distribution at steady state in rat at 2 mg/kg, iv; assay type: ADME, organism-based; set-up: dose 2 mg/kg, route intravenous; details: in vivo, read-out: Vdss; how it was run: as §2
[11] = Activation of soluble guanylate cyclase in Sprague-Dawley rat thoracic aorta rings assessed as […] in presence of nitric oxide donor, DETA-NO; assay type: tissue-based
[12] = Oral bioavailability in rat at 2 mg/kg; assay type: ADME, organism-based; details: in vivo
How it was run: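 Rats dosed orally at 2 mg/kg. Bioavailability determined after oral dosing, with a 2 mg/kg iv arm for reference.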

[13] = Intrinsic clearance in rat liver microsomes assessed per mg of protein; assay type: ADME, Microsome; how it was run: as §1
[14] = target: Voltage-gated inwardly rectifying potassium channel KCNH2 (Homo sapiens, UniProt Q12809); assay: Inhibition of human ERG
Sequence of Voltage-gated inwardly rectifying potassium channel KCNH2 (Q12809 whole entry): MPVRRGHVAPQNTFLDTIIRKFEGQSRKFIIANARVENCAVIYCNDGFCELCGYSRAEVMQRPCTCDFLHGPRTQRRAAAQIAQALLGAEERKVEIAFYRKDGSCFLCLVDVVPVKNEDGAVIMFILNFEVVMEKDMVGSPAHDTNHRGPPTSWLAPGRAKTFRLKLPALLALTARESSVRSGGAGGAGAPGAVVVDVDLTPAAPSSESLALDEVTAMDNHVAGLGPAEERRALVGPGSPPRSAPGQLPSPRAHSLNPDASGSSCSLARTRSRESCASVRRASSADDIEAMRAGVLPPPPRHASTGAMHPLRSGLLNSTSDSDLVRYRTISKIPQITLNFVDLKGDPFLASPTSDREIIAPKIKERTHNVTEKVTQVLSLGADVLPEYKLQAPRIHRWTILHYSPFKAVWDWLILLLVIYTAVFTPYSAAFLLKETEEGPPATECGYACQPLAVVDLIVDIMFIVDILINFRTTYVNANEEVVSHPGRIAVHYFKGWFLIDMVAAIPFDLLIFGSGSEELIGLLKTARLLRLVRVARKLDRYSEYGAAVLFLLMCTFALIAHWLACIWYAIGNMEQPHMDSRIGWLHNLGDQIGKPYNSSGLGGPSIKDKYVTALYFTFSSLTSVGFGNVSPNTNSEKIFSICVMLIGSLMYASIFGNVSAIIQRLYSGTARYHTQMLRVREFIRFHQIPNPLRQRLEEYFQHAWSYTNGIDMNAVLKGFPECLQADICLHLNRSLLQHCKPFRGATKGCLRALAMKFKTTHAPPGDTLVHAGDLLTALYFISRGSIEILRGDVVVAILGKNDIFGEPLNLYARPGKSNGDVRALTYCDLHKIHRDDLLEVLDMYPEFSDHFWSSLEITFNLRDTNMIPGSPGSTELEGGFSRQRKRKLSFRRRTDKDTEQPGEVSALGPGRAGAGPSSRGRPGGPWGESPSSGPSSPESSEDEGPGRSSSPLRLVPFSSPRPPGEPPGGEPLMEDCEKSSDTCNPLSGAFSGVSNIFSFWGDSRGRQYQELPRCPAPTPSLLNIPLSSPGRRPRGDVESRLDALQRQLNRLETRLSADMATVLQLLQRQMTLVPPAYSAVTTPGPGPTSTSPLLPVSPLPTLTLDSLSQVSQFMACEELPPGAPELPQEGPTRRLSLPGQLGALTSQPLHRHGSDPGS

**Q.** Which inhibition at 3 µM (CYP1A2) does the source give for Fc1ccccc1Cc1nc(-c2nc(C(F)(F)F)n[nH]2)c2ccccn12 here?
**A.** 66%

**Q.** What about the EC10 [1] of the same compound?
**A.** 658 nM

**Q.** What about the EC20 [2] of the same compound?
**A.** 1070 nM

**Q.** What about the logD [3] of the same compound?
**A.** 3.9

**Q.** And the microsomal CLint [4]?
**A.** 20 µL/min/mg

**Q.** And the Papp A→B [5]?
**A.** 17 ×10⁻⁶ cm/s

**Q.** For Cc1ncc(Cc2nc(-c3nc(C(F)(F)F)n[nH]3)n3ccccc23)cn1, which inhibition at 3 µM (CYP1A2) is on record?
**A.** 5%

**Q.** And the EC10 [1]?
**A.** 366 nM

**Q.** And the EC20 [2]?
**A.** 245 nM

**Q.** And the logD [3]?
**A.** 2.1

**Q.** What about the microsomal CLint [4] of the same compound?
**A.** < 8 µL/min/mg

**Q.** And the Papp A→B [5]?
**A.** 27 ×10⁻⁶ cm/s

**Q.** Which inhibition at 3 µM (CYP1A2) does the source give for CS(=O)(=O)c1n[nH]c(-c2nc(Cc3ccccc3F)c3ccccn23)n1 here?
**A.** 3%

**Q.** And the EC10 [1]?
**A.** 1340 nM

**Q.** And the logD [3]?
**A.** 1.2

**Q.** And the microsomal CLint [4]?
**A.** 14 µL/min/mg

**Q.** With Fc1ccccc1Cc1nc(-c2nc(C(F)(F)F)n[nH]2)n2cccnc12 as the compound, how does the inhibition at 3 µM (CYP1A2) read?
**A.** 17%

**Q.** What about the EC10 [1] of the same compound?
**A.** 724 nM

**Q.** And the EC20 [2]?
**A.** 221 nM

**Q.** What about the logD [3] of the same compound?
**A.** 2.5

**Q.** And the microsomal CLint [4]?
**A.** 17 µL/min/mg

**Q.** And the Papp A→B [5]?
**A.** 28 ×10⁻⁶ cm/s

**Q.** Which inhibition at 3 µM (CYP1A2) does the source give for Cc1ncc(Cc2nc(-c3nc(C(F)(F)F)n[nH]3)n3cccc(F)c23)cn1 here?
**A.** 15%

**Q.** And the EC20 [2]?
**A.** 73 nM

**Q.** What about the logD [3] of the same compound?
**A.** 2

**Q.** And the microsomal CLint [4]?
**A.** < 8 µL/min/mg

**Q.** What about the Papp A→B [5] of the same compound?
**A.** 23 ×10⁻⁶ cm/s

**Q.** For Fc1ccccc1Cc1nc(-c2nc(C(F)F)n[nH]2)n2ccccc12, which inhibition at 3 µM (CYP1A2) is on record?
**A.** 49%

**Q.** And the EC10 [1]?
**A.** 507 nM

**Q.** And the logD [3]?
**A.** 3.8

**Q.** What about the microsomal CLint [4] of the same compound?
**A.** 62 µL/min/mg

**Q.** And the Papp A→B [5]?
**A.** 0.2 ×10⁻⁶ cm/s

**Q.** With Cc1n[nH]c(-c2nc(Cc3ccccc3F)c3ccccn23)n1 as the compound, how does the inhibition at 3 µM (CYP1A2) read?
**A.** 23%

**Q.** And the EC10 [1]?
**A.** 393 nM

**Q.** And the logD [3]?
**A.** 3.3

**Q.** And the microsomal CLint [4]?
**A.** 124 µL/min/mg

**Q.** And the Papp A→B [5]?
**A.** 1 ×10⁻⁶ cm/s

**Q.** With Nc1nc(-c2nn(Cc3ccccc3F)c3ncccc23)nc(N)c1N1CCOCC1 as the compound, how does the IC50 [6] read?
**A.** 11 nM

**Q.** And the EC10 [1]?
**A.** 44 nM

**Q.** And the EC20 [2]?
**A.** 11 nM

**Q.** And the logD [3]?
**A.** 3.1

**Q.** What does the source list for Cc1ncc(Cn2nc(-c3nc(C(F)(F)F)n[nH]3)c3cccnc32)cn1?
**A.** inhibition at 3 µM (CYP1A2): < 5%; Papp [7]: 27 ×10⁻⁶ cm/s; EC20 [2]: 58 nM; microsomal CLint [4]: < 7 µL/min/mg

**Q.** What does the source list for Fc1ccccc1Cc1nc(-c2nc(C(F)(F)F)n[nH]2)n2ccccc12?
**A.** inhibition at 3 µM (CYP1A2): 57%; IC50 [6]: 40 nM; EC10 [1]: 470 nM; EC20 [2]: 281 nM; logD [3]: 3.8; microsomal CLint [4]: 72 µL/min/mg; Papp A→B [5]: 6 ×10⁻⁶ cm/s

**Q.** With Fc1ccccc1Cc1nc(-c2nc(Cc3ccccc3)n[nH]2)n2ccccc12 as the compound, how does the inhibition at 3 µM (CYP1A2) read?
**A.** 29%

**Q.** And the EC10 [1]?
**A.** 840 nM

**Q.** What about the EC20 [2] of the same compound?
**A.** 554 nM

**Q.** What about the Papp A→B [5] of the same compound?
**A.** 0.5 ×10⁻⁶ cm/s

**Q.** With Fc1ccccc1Cc1nc(-c2nc(C(F)(F)F)n[nH]2)c2cccnn12 as the compound, how does the EC10 [1] read?
**A.** 224 nM

**Q.** For Fc1ccccc1Cc1nc(-c2ncn[nH]2)n2ccccc12, which inhibition at 3 µM (CYP1A2) is on record?
**A.** 39%

**Q.** What about the EC10 [1] of the same compound?
**A.** 2800 nM

**Q.** And the logD [3]?
**A.** 3.3

**Q.** And the microsomal CLint [4]?
**A.** 175 µL/min/mg

**Q.** And the Papp A→B [5]?
**A.** 8 ×10⁻⁶ cm/s

**Q.** For Fc1ccccc1Cn1nc(-c2nc(C(F)(F)F)n[nH]2)c2cccnc21, which inhibition at 3 µM (CYP1A2) is on record?
**A.** 20%

**Q.** And the half-life [8]?
**A.** 4.7 h

**Q.** And the clearance [9]?
**A.** 8 mL/min/kg

**Q.** And the Vd [10]?
**A.** 3.1 L/kg

**Q.** What about the IC50 [11] of the same compound?
**A.** 33 nM

**Q.** And the EC10 [1]?
**A.** 60 nM

**Q.** And the EC20 [2]?
**A.** 22 nM

**Q.** And the logD [3]?
**A.** 3.2

**Q.** What about the microsomal CLint [4] of the same compound?
**A.** < 11 µL/min/mg

**Q.** What about the Papp A→B [5] of the same compound?
**A.** 20 ×10⁻⁶ cm/s

**Q.** And the bioavailability [12]?
**A.** 66%

**Q.** Which inhibition at 3 µM (CYP1A2) does the source give for Fc1ccccc1Cc1nc(-c2nc(C(F)(F)C(F)(F)F)n[nH]2)n2ccccc12 here?
**A.** 31%

**Q.** What about the EC10 [1] of the same compound?
**A.** 1170 nM

**Q.** What about the logD [3] of the same compound?
**A.** 4.2

**Q.** And the microsomal CLint [4]?
**A.** 92 µL/min/mg

**Q.** And the Papp A→B [5]?
**A.** 3 ×10⁻⁶ cm/s

**Q.** What does the source list for FC(F)(F)c1n[nH]c(-c2nc(Cc3cncnc3)c3ccccn23)n1?
**A.** inhibition at 3 µM (CYP1A2): 82%; half-life [8]: 4.1 h; IC50 [6]: 60 nM; microsomal CLint [13]: < 16 µL/min/mg; clearance [9]: 9.9 mL/min/kg; Vd [10]: 3.7 L/kg; EC10 [1]: 210 nM; EC20 [2]: 80 nM; logD [3]: 1.8; microsomal CLint [4]: < 7 µL/min/mg; INH [14]: > 10 µM; Papp A→B [5]: 19 ×10⁻⁶ cm/s; bioavailability [12]: 61%

**Q.** What does the source list for OCc1ccc(-c2nn(Cc3ccccc3)c3ccccc23)o1?
**A.** inhibition at 3 µM (CYP1A2): 69%; EC10 [1]: 3360 nM; logD [3]: 3.7; microsomal CLint [4]: 212 µL/min/mg; Papp A→B [5]: 6 ×10⁻⁶ cm/s

**Q.** What does the source list for NC(=O)c1n[nH]c(-c2nc(Cc3ccccc3F)c3ccccn23)n1?
**A.** inhibition at 3 µM (CYP1A2): 16%; EC10 [1]: 2810 nM; logD [3]: 2.8; microsomal CLint [4]: < 8 µL/min/mg; Papp A→B [5]: 13 ×10⁻⁶ cm/s

Source: ChEMBL document CHEMBL1914314, “Acidic triazoles as soluble guanylate cyclase stimulators” (Bioorg Med Chem Lett, 2011)
